Test results as given in ChEMBL document CHEMBL1275408, “A chemical genomic screen in Saccharomyces cerevisiae reveals a role for diphthamidation of translation elongation factor 2 in inhibition of protein synthesis by sordarin” (2008).
The source made the active and inactive calls. The rule behind the calls is not given here.

Columns and labels:
Saccharomyces cerevisiae [1] = assay: Antifungal activity against Saccharomyces cerevisiae BY4741 harboring TOK1 YJL093C mutant gene by spectrophotometry; assay type: functional
Procedure, shortened: (§1)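 Haploid MATa BY4741 KanMX4 deletion strains pinned from frozen stocks into YPD + G418 (150 mg/liter), grown 3 days at 28°C to confluence, then pin-replicated into SC liquid with no drug or sordarin derivative GM193663 (2 ng/ml sensitivity; 62.5 ng/ml resistance). 28°C, OD595 read every 24 h for 5 days; growth scored relative to wild type on same plate and to untreated mutant.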

Saccharomyces cerevisiae [2] = assay: Antifungal activity against Saccharomyces cerevisiae BY4741 harboring IBD2 YNL164C mutant gene by spectrophotometry; assay type: functional
Procedure, shortened: (§2)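 Screen of BY4741 KanMX4 deletion strains pre-grown 3 days at 28°C in YPD with G418 (150 mg/liter), then pinned into liquid SC containing GM193663. The sensitivity screen used 2 ng/ml; the resistance screen used 62.5 ng/ml, with validation at 62.5, 125 and 500 ng/ml. OD595 was read every 24 h over 5 days at 28°C. Growth was scored relative to wild type and to drug-free controls. Retests were at least in duplicate.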

Saccharomyces cerevisiae [3] = assay: Antifungal activity against Saccharomyces cerevisiae BY4741 harboring COQ1 YBR003W mutant gene by spectrophotometry; assay type: functional; procedure, shortened: as §2
Saccharomyces cerevisiae [4] = assay: Antifungal activity against Saccharomyces cerevisiae BY4741 harboring SHE2 YKL130C mutant gene by spectrophotometry; assay type: functional; procedure, shortened: as §1
Saccharomyces cerevisiae [5] = assay: Antifungal activity against Saccharomyces cerevisiae BY4741 harboring PUF3 YLL013C mutant gene by spectrophotometry; assay type: functional; procedure, shortened: as §1
Saccharomyces cerevisiae [6] = assay: Antifungal activity against Saccharomyces cerevisiae BY4741 harboring YBR099C mutation by spectrophotometry; assay type: functional; procedure, shortened: as §1
Saccharomyces cerevisiae [7] = assay: Antifungal activity against Saccharomyces cerevisiae BY4741 harboring MGT1 YDL200C mutant gene by spectrophotometry; assay type: functional; procedure, shortened: as §2
Saccharomyces cerevisiae [8] = assay: Antifungal activity against Saccharomyces cerevisiae BY4741 harboring RAD28 YDR030C mutant gene by spectrophotometry; assay type: functional; procedure, shortened: as §1
Saccharomyces cerevisiae [9] = assay: Antifungal activity against Saccharomyces cerevisiae BY4741 harboring MUP3 YHL036W mutant gene by spectrophotometry; assay type: functional; procedure, shortened: as §1
Saccharomyces cerevisiae [10] = assay: Antifungal activity against Saccharomyces cerevisiae BY4741 harboring ARN1 YHL040C mutant gene by spectrophotometry; assay type: functional; procedure, shortened: as §2
Saccharomyces cerevisiae [11] = assay: Antifungal activity against Saccharomyces cerevisiae BY4741 harboring LYS14 YDR034C mutant gene by spectrophotometry; assay type: functional; procedure, shortened: as §2
Saccharomyces cerevisiae [12] = assay: Antifungal activity against Saccharomyces cerevisiae BY4741 harboring THI20 YOL055C mutant gene by spectrophotometry; assay type: functional; procedure, shortened: as §1
Saccharomyces cerevisiae [13] = assay: Antifungal activity against Saccharomyces cerevisiae BY4741 harboring BUD9 YGR041W mutant gene by spectrophotometry; assay type: functional; procedure, shortened: as §2
Saccharomyces cerevisiae [14] = assay: Antifungal activity against Saccharomyces cerevisiae BY4741 harboring MHP1 YJL042W mutant gene by spectrophotometry; assay type: functional; procedure, shortened: as §2
Saccharomyces cerevisiae [15] = assay: Antifungal activity against Saccharomyces cerevisiae BY4741 harboring SBE2 YDR351W mutant gene by spectrophotometry; assay type: functional; procedure, shortened: as §1
Saccharomyces cerevisiae [16] = assay: Antifungal activity against Saccharomyces cerevisiae BY4741 harboring CUE1 YMR264W mutant gene by spectrophotometry; assay type: functional; procedure, shortened: as §2
Saccharomyces cerevisiae [17] = assay: Antifungal activity against Saccharomyces cerevisiae BY4741 harboring EAF3 YPR023C mutant gene by spectrophotometry; assay type: functional; procedure, shortened: as §2
Saccharomyces cerevisiae [18] = assay: Antifungal activity against Saccharomyces cerevisiae BY4741 harboring RAM1 YDL090C mutant gene by spectrophotometry; assay type: functional; procedure, shortened: as §1
Saccharomyces cerevisiae [19] = assay: Antifungal activity against Saccharomyces cerevisiae BY4741 harboring STE1 YDR410C mutant gene by spectrophotometry; assay type: functional; procedure, shortened: as §1
Saccharomyces cerevisiae [20] = assay: Antifungal activity against Saccharomyces cerevisiae BY4741 harboring FUN12 YAL035W mutant gene by spectrophotometry; assay type: functional; procedure, shortened: as §2
Saccharomyces cerevisiae [21] = assay: Antifungal activity against Saccharomyces cerevisiae BY4741 harboring MRPL24 YMR193W mutant gene by spectrophotometry; assay type: functional; procedure, shortened: as §1
Saccharomyces cerevisiae [22] = assay: Antifungal activity against Saccharomyces cerevisiae BY4741 harboring MRP20 YDR405W mutant gene by spectrophotometry; assay type: functional; procedure, shortened: as §2
Saccharomyces cerevisiae [23] = assay: Antifungal activity against Saccharomyces cerevisiae BY4741 harboring RPS4A YJR145C mutant gene by spectrophotometry; assay type: functional; procedure, shortened: as §1
Saccharomyces cerevisiae [24] = assay: Antifungal activity against Saccharomyces cerevisiae BY4741 harboring RPL1B YGL135W mutant gene by spectrophotometry; assay type: functional; procedure, shortened: as §1
Saccharomyces cerevisiae [25] = assay: Antifungal activity against Saccharomyces cerevisiae BY4741 harboring DPH5 YLR172C mutant gene by spectrophotometry; assay type: functional; procedure, shortened: as §2
Saccharomyces cerevisiae [26] = assay: Antifungal activity against Saccharomyces cerevisiae BY4741 harboring JJJ3/DPH4 YJR097W mutant gene by spectrophotometry; assay type: functional; procedure, shortened: as §2
Saccharomyces cerevisiae [27] = assay: Antifungal activity against Saccharomyces cerevisiae BY4741 harboring SPS1 YDR523C mutant gene assessed as reduction in fungal growth at 2 ng/ml by spectrophotometry; assay type: functional, organism-based
Procedure, shortened: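 Deletion strains (BY4741 background) pre-grown 3 days at 28°C in YPD + G418 (150 mg/liter), then pin-replicated into SC liquid containing 2 ng/ml GM193663 or no drug. 28°C, OD595 every 24 h over 5 days; growth scored against wild type on same plate and against drug-free mutant control; hits retested at least in duplicate at 2 ng/ml.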

Saccharomyces cerevisiae [28] = assay: Antifungal activity against Saccharomyces cerevisiae BY4741 harboring deletion mutation in dph5 gene at 300 to 500 ng/ml after 24 hrs by liquid growth assay; assay type: functional
Saccharomyces cerevisiae [29] = assay: Antifungal activity against Saccharomyces cerevisiae BY4741 harboring deletion mutation in dph2 gene at 300 to 500 ng/ml after 24 hrs by liquid growth assay; assay type: functional
Saccharomyces cerevisiae [30] = assay: Antifungal activity against Saccharomyces cerevisiae BY4741 harboring LDB17 YDL146W mutant gene by spectrophotometry; assay type: functional; procedure, shortened: as §2
Saccharomyces cerevisiae [31] = assay: Antifungal activity against Saccharomyces cerevisiae BY4741 harboring YDL063C mutation in unknown gene by spectrophotometry; assay type: functional; procedure, shortened: as §1
Saccharomyces cerevisiae [32] = assay: Antifungal activity against Saccharomyces cerevisiae BY4741 harboring YLR202C mutation in unknown gene by spectrophotometry; assay type: functional
Procedure, shortened: (§3)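 Deletion strains from the nonessential haploid MATa BY4741 collection (KanMX4 replacement) were grown in YPD with G418 at 28°C for 3 days, then pinned into liquid SC with or without sordarin derivative GM193663 (2 ng/ml for sensitivity, 62.5 ng/ml for resistance). Cultures were kept at 28°C and read at OD595 every 24 h for 5 days. Growth was scored against wild type on the same plate and against the drug-free control. Hits were retested at least in duplicate.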

Saccharomyces cerevisiae [33] = assay: Antifungal activity against Saccharomyces cerevisiae BY4741 harboring FMP35 YIL157C mutant gene by spectrophotometry; assay type: functional; procedure, shortened: as §2
Saccharomyces cerevisiae [34] = assay: Antifungal activity against Saccharomyces cerevisiae BY4741 harboring YHR151C mutation in unknown gene by spectrophotometry; assay type: functional; procedure, shortened: as §3
Saccharomyces cerevisiae [35] = assay: Antifungal activity against Saccharomyces cerevisiae BY4741 harboring YGR228W mutation in unknown gene by spectrophotometry; assay type: functional; procedure, shortened: as §3
Saccharomyces cerevisiae [36] = assay: Antifungal activity against Saccharomyces cerevisiae BY4741 harboring FYV1 YDR024W mutant gene by spectrophotometry; assay type: functional; procedure, shortened: as §2
Saccharomyces cerevisiae [37] = assay: Antifungal activity against Saccharomyces cerevisiae BY4741 harboring YDR020C mutation in unknown gene by spectrophotometry; assay type: functional; procedure, shortened: as §1
Saccharomyces cerevisiae [38] = assay: Antifungal activity against Saccharomyces cerevisiae BY4741 harboring COX11 YPL132W mutant gene by spectrophotometry; assay type: functional; procedure, shortened: as §2
Saccharomyces cerevisiae [39] = assay: Antifungal activity against Saccharomyces cerevisiae BY4741 harboring DAL7 YIR031C mutant gene by spectrophotometry; assay type: functional; procedure, shortened: as §2

For CO[C@H]1[C@@H](O)[C@H](O)[C@H](OC[C@@]23C[C@@H]4[C@H](C)CC[C@H]4[C@@]4(C=O)CC2C=C(C(C)C)[C@@]34C(=O)O)O[C@@H]1C [SORDARIN], the MIC (Saccharomyces cerevisiae [1]) was > 0.125 µg/mL, the MIC (Saccharomyces cerevisiae [2]) was > 0.5 µg/mL and the MIC (Saccharomyces cerevisiae [3]) was > 0.5 µg/mL. The MIC (Saccharomyces cerevisiae [4]) was > 0.125 µg/mL, the MIC (Saccharomyces cerevisiae [5]) was > 0.5 µg/mL and the MIC (Saccharomyces cerevisiae [6]) was > 0.5 µg/mL. For the same molecule, the MIC (Saccharomyces cerevisiae [7]) was > 0.125 µg/mL, the MIC (Saccharomyces cerevisiae [8]) was > 0.5 µg/mL and the MIC (Saccharomyces cerevisiae [9]) was > 0.5 µg/mL. For the same molecule, the MIC (Saccharomyces cerevisiae [10]) was > 0.5 µg/mL, the MIC (Saccharomyces cerevisiae [11]) was > 0.5 µg/mL and the MIC (Saccharomyces cerevisiae [12]) was > 0.5 µg/mL. For the same molecule, the MIC (Saccharomyces cerevisiae [13]) was > 0.125 µg/mL, the MIC (Saccharomyces cerevisiae [14]) was > 0.125 µg/mL and the MIC (Saccharomyces cerevisiae [15]) was > 0.5 µg/mL. The MIC (Saccharomyces cerevisiae [16]) was > 0.0625 µg/mL, the MIC (Saccharomyces cerevisiae [17]) was > 0.5 µg/mL and the MIC (Saccharomyces cerevisiae [18]) was > 0.5 µg/mL. The MIC (Saccharomyces cerevisiae [19]) was > 0.125 µg/mL, the MIC (Saccharomyces cerevisiae [20]) was > 0.125 µg/mL and the MIC (Saccharomyces cerevisiae [21]) was > 0.125 µg/mL. The MIC (Saccharomyces cerevisiae [22]) was > 0.5 µg/mL, the MIC (Saccharomyces cerevisiae [23]) was > 0.0625 µg/mL and the MIC (Saccharomyces cerevisiae [24]) was > 0.5 µg/mL. The MIC (Saccharomyces cerevisiae [25]) was > 0.5 µg/mL, the MIC (Saccharomyces cerevisiae [26]) was > 0.125 µg/mL and the Activity (Saccharomyces cerevisiae [27]) was “Active”. The Activity (Saccharomyces cerevisiae [28]) was 50%, the Activity (Saccharomyces cerevisiae [29]) was 50% and the MIC (Saccharomyces cerevisiae [30]) was > 0.125 µg/mL. For the same molecule, the MIC (Saccharomyces cerevisiae [31]) was > 0.125 µg/mL, the MIC (Saccharomyces cerevisiae [32]) was > 0.5 µg/mL and the MIC (Saccharomyces cerevisiae [33]) was > 0.5 µg/mL. The MIC (Saccharomyces cerevisiae [34]) was > 0.5 µg/mL, the MIC (Saccharomyces cerevisiae [35]) was > 0.5 µg/mL and the MIC (Saccharomyces cerevisiae [36]) was > 0.5 µg/mL. The MIC (Saccharomyces cerevisiae [37]) was > 0.5 µg/mL, the MIC (Saccharomyces cerevisiae [38]) was > 0.125 µg/mL and the MIC (Saccharomyces cerevisiae [39]) was > 0.125 µg/mL.
